Results: ChEMBL document CHEMBL3739417, “Synthesis and biological evaluation of novel 4,5-disubstituted 2H-1,2,3-triazoles as cis-constrained analogues of combretastatin A-4” (2015)

Tests used:
Assay type in all cases: functional
MDA-MB-468 = assay: Growth inhibition of human MDA-MB-468 cells after 48 hrs by sulforhodamine B assay; settings: MDA-MB-468, 48 h
Procedure, shortened: (§1)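 NCI-60 panel screen by SRB assay (Rubinstein method). Percentage growth taken from optical density of SRB colour, read before and 48 hrs after exposure to compound or vehicle control. All analogues first screened at 10^-5 M. Analogues giving 60% growth inhibition at that level in at least eight lines then went to a five-concentration dose-response study.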

[1] = Growth inhibition of human PC3 cells after 48 hrs by sulforhodamine B assay; settings: PC-3, 48 h; procedure, shortened: as §1
CCRF-CEM = assay: Growth inhibition of human CCRF-CEM cells after 48 hrs by sulforhodamine B assay; procedure, shortened: as §1
[2] = Growth inhibition of human IGROV1 cells after 48 hrs by sulforhodamine B assay; settings: IGROV-1, 48 h; procedure, shortened: as §1
U-251 = assay: Growth inhibition of human U251 cells after 48 hrs by sulforhodamine B assay; settings: U-251, 48 h; procedure, shortened: as §1
SK-MEL-5 = assay: Growth inhibition of human SK-MEL-5 cells after 48 hrs by sulforhodamine B assay; settings: SK-MEL-5, 48 h; procedure, shortened: as §1
A498 = assay: Growth inhibition of human A498 cells after 48 hrs by sulforhodamine B assay; settings: A498, 48 h
Procedure, shortened: (§2)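 NCI-60 sulforhodamine B screen. Compounds were first tested at a single dose of 10⁻⁵ M; hits, defined as ≥60% growth inhibition in at least eight lines, went on to a five-concentration dose–response. SRB optical density was read before and 48 h after exposure to compound or vehicle. Percentage growth was calculated from OD.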

MDA-MB-231 = assay: Growth inhibition of human MDA-MB-231 cells after 48 hrs by sulforhodamine B assay; settings: MDA-MB-231, 48 h; procedure, shortened: as §1
HT-29 = assay: Growth inhibition of human HT-29 cells after 48 hrs by sulforhodamine B assay; settings: HT-29, 48 h; procedure, shortened: as §1
[3] = Growth inhibition of human COLO205 cells after 48 hrs by sulforhodamine B assay; settings: COLO 205, 48 h; procedure, shortened: as §1
[4] = Growth inhibition of human RPMI8226 cells after 48 hrs by sulforhodamine B assay; settings: RPMI-8226, 48 h; procedure, shortened: as §1
K562 = assay: Growth inhibition of human K562 cells after 48 hrs by sulforhodamine B assay; settings: K562, 48 h; procedure, shortened: as §1
NCI-H460 = assay: Growth inhibition of human NCI-H460 cells after 48 hrs by sulforhodamine B assay; settings: NCI-H460, 48 h; procedure, shortened: as §1
KM12 = assay: Growth inhibition of human KM12 cells after 48 hrs by sulforhodamine B assay; settings: KM12, 48 h; procedure, shortened: as §1
[5] = Growth inhibition of human DU145 cells after 48 hrs by sulforhodamine B assay; settings: DU-145, 48 h; procedure, shortened: as §1
[6] = Growth inhibition of human HCT116 cells after 48 hrs by sulforhodamine B assay; settings: HCT-116, 48 h; procedure, shortened: as §1
786-0 = assay: Growth inhibition of human 786-0 cells after 48 hrs by sulforhodamine B assay; settings: 786-0, 48 h; procedure, shortened: as §1
MDA-MB-435 = assay: Growth inhibition of human MDA-MB-435 cells after 48 hrs by sulforhodamine B assay; settings: MDA-MB-435, 48 h; procedure, shortened: as §2
[7] = Growth inhibition of human NCI-ADR-RES cells after 48 hrs by sulforhodamine B assay; procedure, shortened: as §1
[8] = Growth inhibition of human LOXIMVI cells after 48 hrs by sulforhodamine B assay; settings: LOX IMVI; procedure, shortened: as §1
[9] = Growth inhibition of human SF268 cells after 48 hrs by sulforhodamine B assay; settings: SF-268, 48 h; procedure, shortened: as §1
[10] = Growth inhibition of human HL-60(TB) cells after 48 hrs by sulforhodamine B assay; settings: HL-60, 48 h; procedure, shortened: as §1
[11] = Growth inhibition of human SKOV3 cells after 48 hrs by sulforhodamine B assay; settings: SK-OV-3, 48 h; procedure, shortened: as §1
[12] = Growth inhibition of human SF295 cells after 48 hrs by sulforhodamine B assay; settings: SF-295, 48 h; procedure, shortened: as §1
[13] = Growth inhibition of human HCC2998 cells after 48 hrs by sulforhodamine B assay; settings: HCC 2998, 48 h; procedure, shortened: as §1
A549 = assay: Growth inhibition of human A549/ATCC cells after 48 hrs by sulforhodamine B assay; settings: A549, 48 h; procedure, shortened: as §1
[14] = Growth inhibition of human HCT15 cells after 48 hrs by sulforhodamine B assay; settings: HCT-15, 48 h; procedure, shortened: as §1
MCF7 = assay: Growth inhibition of human MCF7 cells after 48 hrs by sulforhodamine B assay; settings: MCF7, 48 h; procedure, shortened: as §1
NCI-H23 = assay: Growth inhibition of human NCI-H23 cells after 48 hrs by sulforhodamine B assay; settings: NCI-H23, 48 h; procedure, shortened: as §1
[15] = Growth inhibition of human SNB75 cells after 48 hrs by sulforhodamine B assay; settings: SNB-75, 48 h; procedure, shortened: as §1
SR = assay: Growth inhibition of human SR cells after 48 hrs by sulforhodamine B assay; procedure, shortened: as §1
[16] = Growth inhibition of human HOP92 cells after 48 hrs by sulforhodamine B assay; settings: HOP-92, 48 h; procedure, shortened: as §1
[17] = Growth inhibition of human HOP62 cells after 48 hrs by sulforhodamine B assay; settings: HOP-62, 48 h; procedure, shortened: as §1
CAKI-1 = assay: Growth inhibition of human CAKI-1 cells after 48 hrs by sulforhodamine B assay; settings: CAKI-1, 48 h; procedure, shortened: as §1
ACHN = assay: Growth inhibition of human ACHN cells after 48 hrs by sulforhodamine B assay; procedure, shortened: as §1
[18] = Growth inhibition of human OVCAR3 cells after 48 hrs by sulforhodamine B assay; settings: OVCAR-3, 48 h; procedure, shortened: as §2
SK-MEL-2 = assay: Growth inhibition of human SK-MEL-2 cells after 48 hrs by sulforhodamine B assay; settings: SK-MEL-2, 48 h; procedure, shortened: as §1
[19] = read-out: LD50 (the source's name)

COc1cc(-c2n[nH]nc2-c2ccc3c(c2)OCCO3)cc(OC)c1OC
GI50 (MDA-MB-468): 15 nM | CC50 (MDA-MB-468; [19]): > 100000 nM | GI50 [1]: 18 nM | CC50 [1, 19]: > 100000 nM | GI50 (CCRF-CEM): 34 nM | LC50 (concentration killing 50% of cells) (CCRF-CEM; read-out: LD50): > 100000 nM | GI50 [2]: 33 nM | CC50 [2, 19]: > 100000 nM | GI50 (U-251): 20 nM | CC50 (U-251; [19]): > 100000 nM | GI50 (SK-MEL-5): < 10 nM | CC50 (SK-MEL-5; [19]): > 100000 nM | GI50 (A498): 10 nM | LC50 (50% net cell kill) (A498; read-out: LD50): > 100000 nM | GI50 (MDA-MB-231): 44 nM | CC50 (MDA-MB-231; [19]): > 100000 nM | GI50 (HT-29): 25 nM | LC50 (concentration killing 50% of cells) (HT-29; read-out: LD50): > 100000 nM | GI50 [3]: 27 nM | CC50 [3, 19]: > 100000 nM | GI50 [4]: 33 nM | CC50 [4, 19]: > 100000 nM | GI50 (K562): < 10 nM | CC50 (K562; [19]): > 100000 nM | GI50 (NCI-H460): 25 nM | CC50 (NCI-H460; [19]): > 100000 nM | GI50 (KM12): < 10 nM | LC50 (concentration killing 50% of cells) (KM12; read-out: LD50): > 100000 nM | GI50 [5]: 25 nM | CC50 [5, 19]: > 100000 nM | GI50 [6]: < 10 nM | CC50 [6, 19]: > 100000 nM | GI50 (786-0): < 10 nM | LC50 (concentration killing 50% of cells) (786-0; read-out: LD50): > 100000 nM | GI50 (MDA-MB-435): < 10 nM | LC50 (concentration killing 50% of cells) (MDA-MB-435; read-out: LD50): > 100000 nM | GI50 [7]: < 10 nM | CC50 [7, 19]: > 100000 nM | GI50 [8]: 18 nM | CC50 [8, 19]: > 100000 nM | GI50 [9]: 69 nM | CC50 [9, 19]: > 100000 nM | GI50 [10]: 19 nM | CC50 [10, 19]: > 100000 nM | GI50 [11]: < 10 nM | LC50 (concentration killing 50% of cells) ([11]; read-out: LD50): > 100000 nM | GI50 [12]: < 10 nM | CC50 [12, 19]: > 100000 nM | GI50 [13]: 39 nM | CC50 [13, 19]: > 100000 nM | GI50 (A549): 23 nM | CC50 (A549; [19]): > 100000 nM | GI50 [14]: < 10 nM | CC50 [14, 19]: > 100000 nM | GI50 (MCF7): < 10 nM | CC50 (MCF7; [19]): > 100000 nM | GI50 (NCI-H23): 48 nM | LC50 (concentration giving 50% cell kill) (NCI-H23; read-out: LD50): > 100000 nM | GI50 [15]: < 10 nM | CC50 [15, 19]: > 100000 nM | GI50 (SR): < 10 nM | LC50 (concentration giving 50% net cell kill) (SR; read-out: LD50): > 100000 nM | GI50 [16]: < 10 nM | CC50 [16, 19]: > 100000 nM | GI50 [17]: 18 nM | LC50 (concentration killing 50% of cells) ([17]; read-out: LD50): > 100000 nM | GI50 (CAKI-1): < 10 nM | CC50 (CAKI-1; [19]): > 100000 nM | GI50 (ACHN): < 10 nM | CC50 (ACHN; [19]): > 100000 nM | GI50 [18]: < 10 nM | LC50 (concentration giving 50% net cell kill) ([18]; read-out: LD50): > 100000 nM | GI50 (SK-MEL-2): < 10 nM | CC50 (SK-MEL-2; [19]): > 100000 nM
